Where a chain is given by its changes, count along the chain named.
Assays:
Details in all cases: stereoisomer not certain
O5AN1 = test system: T1, O5AN1
T1 sequence (whole entry): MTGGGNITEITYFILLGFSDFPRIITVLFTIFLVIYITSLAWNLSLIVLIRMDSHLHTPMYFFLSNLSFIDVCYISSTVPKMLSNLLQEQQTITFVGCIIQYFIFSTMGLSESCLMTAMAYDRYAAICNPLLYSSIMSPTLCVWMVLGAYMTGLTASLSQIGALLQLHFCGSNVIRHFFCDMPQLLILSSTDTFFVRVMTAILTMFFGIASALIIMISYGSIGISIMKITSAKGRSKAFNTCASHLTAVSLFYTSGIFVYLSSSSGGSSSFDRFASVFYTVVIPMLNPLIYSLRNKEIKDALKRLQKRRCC
Outline: (§1)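 Assay methods differ from source to source, frequently being transient luciferase assays in mammalian cell lines. For each receptor–molecule pair, the label responsive (active) applies when the original authors judged the measured signal statistically different from baseline, and non-responsive (inactive) applies otherwise.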

O5AP2 A105T = test system: T2, O5AP2 A105T
T2 sequence (whole entry): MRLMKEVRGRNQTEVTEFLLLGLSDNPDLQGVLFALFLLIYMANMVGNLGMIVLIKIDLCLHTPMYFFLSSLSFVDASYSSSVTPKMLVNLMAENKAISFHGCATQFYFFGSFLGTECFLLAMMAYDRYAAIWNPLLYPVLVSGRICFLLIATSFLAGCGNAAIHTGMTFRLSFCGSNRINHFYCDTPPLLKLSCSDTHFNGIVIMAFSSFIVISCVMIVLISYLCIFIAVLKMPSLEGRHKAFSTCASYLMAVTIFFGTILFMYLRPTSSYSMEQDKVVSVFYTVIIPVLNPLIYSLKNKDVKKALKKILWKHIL
Outline: as §1

O5AU1 = test system: T3, O5AU1
T3 sequence (whole entry): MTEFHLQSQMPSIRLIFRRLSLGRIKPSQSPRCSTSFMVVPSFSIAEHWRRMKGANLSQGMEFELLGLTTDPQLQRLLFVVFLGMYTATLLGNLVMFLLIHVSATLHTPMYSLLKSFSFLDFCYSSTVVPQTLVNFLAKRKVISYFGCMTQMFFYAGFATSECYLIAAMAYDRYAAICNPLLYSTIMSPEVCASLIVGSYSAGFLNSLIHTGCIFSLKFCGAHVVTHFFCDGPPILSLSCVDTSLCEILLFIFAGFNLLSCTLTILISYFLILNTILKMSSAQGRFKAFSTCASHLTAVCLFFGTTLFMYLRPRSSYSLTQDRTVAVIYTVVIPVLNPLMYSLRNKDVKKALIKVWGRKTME
Outline: as §1

O5H14 = test system: T4, O5H14
T4 sequence (whole entry): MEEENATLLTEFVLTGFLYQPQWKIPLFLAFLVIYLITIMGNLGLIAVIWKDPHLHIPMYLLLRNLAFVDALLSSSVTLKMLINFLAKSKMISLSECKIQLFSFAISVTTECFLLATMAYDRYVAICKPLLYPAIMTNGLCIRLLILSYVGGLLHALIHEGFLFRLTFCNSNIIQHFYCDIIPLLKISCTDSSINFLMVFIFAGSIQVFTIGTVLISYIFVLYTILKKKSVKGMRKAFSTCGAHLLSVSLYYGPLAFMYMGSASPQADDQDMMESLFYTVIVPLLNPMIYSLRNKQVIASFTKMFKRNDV
Outline: as §1

O5H15 V108I S148T T167S = test system: T5, O5H15 V108I S148T T167S
T5 sequence (whole entry): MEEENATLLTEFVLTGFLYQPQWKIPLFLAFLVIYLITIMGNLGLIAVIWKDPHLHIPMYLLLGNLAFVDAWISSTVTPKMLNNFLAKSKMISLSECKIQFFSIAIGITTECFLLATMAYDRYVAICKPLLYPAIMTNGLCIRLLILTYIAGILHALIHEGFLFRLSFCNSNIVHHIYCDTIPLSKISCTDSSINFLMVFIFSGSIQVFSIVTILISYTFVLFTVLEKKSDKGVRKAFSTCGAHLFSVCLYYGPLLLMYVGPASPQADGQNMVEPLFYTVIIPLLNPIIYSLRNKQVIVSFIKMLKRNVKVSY
Outline: as §1

O6C65 T222A = test system: T6, O6C65 T222A
T6 sequence (whole entry): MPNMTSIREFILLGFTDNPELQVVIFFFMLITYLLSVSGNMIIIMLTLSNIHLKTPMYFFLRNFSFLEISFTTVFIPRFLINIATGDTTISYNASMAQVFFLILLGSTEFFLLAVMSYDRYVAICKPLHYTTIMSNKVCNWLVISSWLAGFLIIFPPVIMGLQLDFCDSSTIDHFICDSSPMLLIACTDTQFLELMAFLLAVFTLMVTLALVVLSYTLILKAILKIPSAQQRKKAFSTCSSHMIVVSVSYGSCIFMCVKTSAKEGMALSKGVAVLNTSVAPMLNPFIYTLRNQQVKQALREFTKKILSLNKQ
Outline: as §1

O6C70 L181P = test system: T7, O6C70 L181P
T7 sequence (whole entry): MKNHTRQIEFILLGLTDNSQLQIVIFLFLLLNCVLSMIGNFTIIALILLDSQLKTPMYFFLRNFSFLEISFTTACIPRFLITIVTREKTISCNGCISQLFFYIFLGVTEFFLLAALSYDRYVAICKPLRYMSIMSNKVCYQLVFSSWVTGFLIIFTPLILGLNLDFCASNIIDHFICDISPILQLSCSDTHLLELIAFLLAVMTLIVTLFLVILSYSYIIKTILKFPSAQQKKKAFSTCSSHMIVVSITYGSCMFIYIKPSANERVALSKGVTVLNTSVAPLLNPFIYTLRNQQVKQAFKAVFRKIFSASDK
Outline: as §1

O7E24 S193F P242S = test system: T8, O7E24 S193F P242S
T8 sequence (whole entry): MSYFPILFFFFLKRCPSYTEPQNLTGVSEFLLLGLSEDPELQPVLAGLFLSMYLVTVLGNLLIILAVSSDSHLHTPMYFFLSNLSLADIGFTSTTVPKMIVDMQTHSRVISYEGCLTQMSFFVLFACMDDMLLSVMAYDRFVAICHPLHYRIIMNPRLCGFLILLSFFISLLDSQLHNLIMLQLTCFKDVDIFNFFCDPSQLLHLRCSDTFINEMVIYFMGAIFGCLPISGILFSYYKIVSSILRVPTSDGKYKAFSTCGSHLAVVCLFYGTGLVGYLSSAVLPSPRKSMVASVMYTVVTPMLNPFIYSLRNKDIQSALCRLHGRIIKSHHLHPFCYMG
Outline: as §1

O7E24 = test system: T9, O7E24
T9 sequence (whole entry): T8 sequence (whole entry) with F193S
Outline: as §1

OR10A2 (Homo sapiens) = target: T10, OR10A2 (Homo sapiens) (UniProt Q9H208)
T10 sequence (whole entry): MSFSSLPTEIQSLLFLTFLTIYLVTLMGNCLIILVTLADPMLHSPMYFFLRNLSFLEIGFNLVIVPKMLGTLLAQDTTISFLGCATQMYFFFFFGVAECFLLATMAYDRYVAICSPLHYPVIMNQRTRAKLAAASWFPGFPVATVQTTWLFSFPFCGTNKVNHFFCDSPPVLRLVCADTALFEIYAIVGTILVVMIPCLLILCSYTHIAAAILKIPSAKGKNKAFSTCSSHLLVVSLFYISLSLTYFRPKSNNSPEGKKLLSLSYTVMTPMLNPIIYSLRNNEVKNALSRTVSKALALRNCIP
Outline: as §1

OR10A3 (Homo sapiens) = target: T11, OR10A3 (Homo sapiens) (UniProt P58181)
T11 sequence (whole entry): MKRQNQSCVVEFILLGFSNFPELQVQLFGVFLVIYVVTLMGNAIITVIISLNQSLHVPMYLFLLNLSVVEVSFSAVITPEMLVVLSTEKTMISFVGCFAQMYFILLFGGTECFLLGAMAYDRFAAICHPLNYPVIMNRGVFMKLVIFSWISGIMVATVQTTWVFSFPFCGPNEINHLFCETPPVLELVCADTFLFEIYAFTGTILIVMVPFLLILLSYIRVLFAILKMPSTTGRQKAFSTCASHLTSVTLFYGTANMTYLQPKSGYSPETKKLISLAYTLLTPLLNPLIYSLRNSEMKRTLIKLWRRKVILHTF
Outline: as §1

OR10A4 (Homo sapiens) = target: T12, OR10A4 (Homo sapiens) (UniProt Q9H209)
T12 sequence (whole entry): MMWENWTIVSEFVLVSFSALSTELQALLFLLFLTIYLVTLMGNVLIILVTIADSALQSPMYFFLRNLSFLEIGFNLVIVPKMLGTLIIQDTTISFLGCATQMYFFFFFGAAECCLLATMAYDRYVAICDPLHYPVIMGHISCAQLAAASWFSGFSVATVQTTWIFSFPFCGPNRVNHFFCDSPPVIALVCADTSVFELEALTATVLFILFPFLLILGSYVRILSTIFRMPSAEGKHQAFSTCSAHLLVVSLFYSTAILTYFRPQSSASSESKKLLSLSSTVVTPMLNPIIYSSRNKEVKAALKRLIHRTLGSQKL
Outline: as §1

OR10A5 (Homo sapiens) = target: T13, OR10A5 (Homo sapiens) (UniProt Q9H207)
T13 sequence (whole entry): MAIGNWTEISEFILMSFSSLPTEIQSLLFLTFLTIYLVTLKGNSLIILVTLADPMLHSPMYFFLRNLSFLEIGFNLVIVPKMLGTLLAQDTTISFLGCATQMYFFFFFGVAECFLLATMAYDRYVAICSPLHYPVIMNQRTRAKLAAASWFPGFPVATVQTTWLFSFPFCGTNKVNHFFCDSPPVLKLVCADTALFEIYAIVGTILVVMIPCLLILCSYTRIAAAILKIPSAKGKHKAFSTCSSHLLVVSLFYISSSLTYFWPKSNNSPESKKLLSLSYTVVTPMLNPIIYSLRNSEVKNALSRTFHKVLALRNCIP
Outline: as §1

OR10A6 (Homo sapiens) = target: T14, OR10A6 (Homo sapiens) (UniProt Q8NH74)
T14 sequence (whole entry): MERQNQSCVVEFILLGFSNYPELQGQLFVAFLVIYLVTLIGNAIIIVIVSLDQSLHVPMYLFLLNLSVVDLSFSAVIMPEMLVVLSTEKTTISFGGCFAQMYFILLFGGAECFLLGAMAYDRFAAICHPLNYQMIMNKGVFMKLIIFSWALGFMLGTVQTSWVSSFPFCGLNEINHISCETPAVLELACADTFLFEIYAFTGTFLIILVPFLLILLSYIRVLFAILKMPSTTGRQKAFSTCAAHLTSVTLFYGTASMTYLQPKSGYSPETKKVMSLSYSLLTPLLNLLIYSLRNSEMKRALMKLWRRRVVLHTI
Outline: as §1

OR10A7 (Homo sapiens) = target: T15, OR10A7 (Homo sapiens) (UniProt Q8NGE5)
T15 sequence (whole entry): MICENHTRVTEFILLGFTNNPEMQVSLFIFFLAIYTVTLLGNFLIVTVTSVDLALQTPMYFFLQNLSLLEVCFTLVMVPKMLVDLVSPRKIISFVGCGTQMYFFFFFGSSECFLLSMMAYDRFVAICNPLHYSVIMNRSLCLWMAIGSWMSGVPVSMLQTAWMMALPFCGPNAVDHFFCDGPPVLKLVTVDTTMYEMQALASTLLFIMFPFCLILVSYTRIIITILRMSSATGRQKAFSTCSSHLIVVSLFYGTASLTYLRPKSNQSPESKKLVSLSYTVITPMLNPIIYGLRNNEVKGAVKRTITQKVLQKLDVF
Outline: as §1

OR10AD1 (Homo sapiens) = target: T16, OR10AD1 (Homo sapiens) (UniProt Q8NGE0)
T16 sequence (whole entry): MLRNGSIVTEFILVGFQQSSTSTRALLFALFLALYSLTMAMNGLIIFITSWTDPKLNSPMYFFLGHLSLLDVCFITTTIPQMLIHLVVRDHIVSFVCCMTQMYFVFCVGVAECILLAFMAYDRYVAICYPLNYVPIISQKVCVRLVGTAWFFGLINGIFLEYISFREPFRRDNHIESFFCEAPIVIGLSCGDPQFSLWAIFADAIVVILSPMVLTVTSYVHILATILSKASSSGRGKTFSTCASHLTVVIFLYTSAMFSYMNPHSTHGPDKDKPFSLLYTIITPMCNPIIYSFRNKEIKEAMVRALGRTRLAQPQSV
Outline: as §1

OR10AG1 (Homo sapiens) = target: T17, OR10AG1 (Homo sapiens) (UniProt Q8NH19)
T17 sequence (whole entry): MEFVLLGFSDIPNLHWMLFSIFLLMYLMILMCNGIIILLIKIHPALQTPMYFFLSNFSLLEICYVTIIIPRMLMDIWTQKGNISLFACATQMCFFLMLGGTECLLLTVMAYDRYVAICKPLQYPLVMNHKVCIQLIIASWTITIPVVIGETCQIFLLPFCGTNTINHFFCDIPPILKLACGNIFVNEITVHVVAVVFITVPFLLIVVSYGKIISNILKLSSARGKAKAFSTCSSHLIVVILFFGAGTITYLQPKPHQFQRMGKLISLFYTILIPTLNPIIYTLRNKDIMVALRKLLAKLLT
Outline: as §1

OR10C1 (Homo sapiens) = target: T18, OR10C1 (Homo sapiens) (UniProt Q96KK4)
T18 sequence (whole entry): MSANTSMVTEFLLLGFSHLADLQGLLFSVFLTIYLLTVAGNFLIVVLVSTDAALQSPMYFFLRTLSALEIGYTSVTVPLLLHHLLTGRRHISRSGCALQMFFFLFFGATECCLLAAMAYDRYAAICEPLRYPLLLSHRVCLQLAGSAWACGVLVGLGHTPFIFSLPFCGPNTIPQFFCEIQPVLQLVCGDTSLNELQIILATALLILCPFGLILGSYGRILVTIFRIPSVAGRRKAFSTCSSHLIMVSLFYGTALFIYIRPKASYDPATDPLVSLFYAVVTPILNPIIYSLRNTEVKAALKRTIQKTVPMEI
Outline: as §1

OR10D3 (Homo sapiens) = target: T19, OR10D3 (Homo sapiens) (UniProt Q8NH80)
T19 sequence (whole entry): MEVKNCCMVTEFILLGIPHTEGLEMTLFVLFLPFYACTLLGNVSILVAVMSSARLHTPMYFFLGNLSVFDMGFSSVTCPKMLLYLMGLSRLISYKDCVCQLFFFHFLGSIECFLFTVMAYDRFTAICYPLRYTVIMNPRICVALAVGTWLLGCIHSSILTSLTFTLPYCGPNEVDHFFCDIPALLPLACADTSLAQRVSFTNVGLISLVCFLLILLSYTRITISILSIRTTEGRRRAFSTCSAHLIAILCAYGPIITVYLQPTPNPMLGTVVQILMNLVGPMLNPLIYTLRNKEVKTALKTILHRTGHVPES
Outline: as §1

Measured: odorant receptor agonist call

CC1C(C)(C)C2=C(C(=O)CCC2)C1(C)C (centres undefined)
inactive: O5AN1

CCC1OC(C)=C(O)C1=O (centres undefined)
not listed: O5AN1
inactive: all other assays above
